This is an account of results in ChEMBL document CHEMBL1124330, “2-O-alkyltyrosine derivatives of 1-deamino-arginine-vasopressin: highly specific and potent antidiuretic agonists” (J Med Chem, 1989).

The species named for assay [1] is Rattus norvegicus. Put plainly: Compound was tested for its antidiuretic activity. The class given is functional, Urine.
Assay [2] relates to Rattus norvegicus. Put plainly: Dose that reduces the response seen with 2x units of agonist to equal the response seen with 1x unit of agonist administered before antagonist. Format: functional. In a few lines:
(§1)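 Vasopressor assay in urethane-anesthetized, phenoxybenzamine-treated rats, given by intravenous injection. Effective dose in nmol/kg is the antagonist dose that cuts the response to 2x units of agonist down to the response to 1x unit given before antagonist. USP posterior pituitary reference standard.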

The species entered for assay [3] is Rattus norvegicus. Put plainly: In vitro anti-oxytocic activity on isolated estrogen treated rat uteri without Mg+2. The class given is functional. Conditions: read-out: pA2 (converted). The method in brief: (§2)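 Uteri isolated from estrogen-treated female rats, suspended in medium containing either no Mg2+ or 0.5 mM Mg2+. Agonism estimated by the Holton method. Antagonistic pA2 values determined as described by Schild.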

Assay [4] is filed under the species Rattus norvegicus. Put plainly: Binding affinity was determined. Conditions: read-out: pA2 (converted). The class given is functional, organism-based.
For assay [5], the species on record is Rattus norvegicus. Put plainly: In vitro anti-oxytocic activity on isolated estrogen treated rat uteri with 0.5 mM Mg+2. Format: functional. Particulars: read-out: pA2 (converted). The method in brief:
as §2

The species named for assay [6] is Rattus norvegicus. The experiment in a line: In vitro anti-oxytocic activity on isolated estrogen treated rat uteri with Mg+2. The class given is functional. Conditions: read-out: pA2 (converted). The method in brief:
as §2

The species entered for assay [7] is Rattus norvegicus. The experiment in a line: In vitro anti-oxytocic activity on isolated estrogen treated rat uteri without Mg+2; Agonist. Format: functional. The method in brief:
as §2

Assay [8] is filed under the species Rattus norvegicus. The experiment in a line: In vitro anti-oxytocic activity on isolated estrogen treated rat uteri with 0.5 mM Mg+2; Agonist. The class given is functional. The method in brief: as §2
Assay [9] can be described thus: Ratio of antidiuretic to vasopressor agonistic activity. Format: functional, Urine. The method in brief: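 Quotient of antidiuretic to vasopressor agonist potency. Each potency was measured by intravenous injection against the USP posterior pituitary standard: antidiuresis in ethanol-anesthetized, water-loaded rats, and pressor response in phenoxybenzamine-treated, urethane-anesthetized rats.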

The species entered for assay [10] is Rattus norvegicus. The experiment in a line: In vitro oxytocic activity on isolated estrogen treated rat uteri with 0.5 mM Mg+2.
For assay [11], the species on record is Rattus norvegicus. The experiment in a line: Anti vasopressor activity was determined. The class given is functional, organism-based. Conditions: read-out: pA2 (converted). In a few lines:
as §1

Where a SMILES comes first, the peptide text is derived from it.

`COc1ccc(C[C@@H]2NC(=O)CCSSC[C@@H](C(=O)N3CCC[C@H]3C(=O)N[C@H](CCCN=C(N)N)C(=O)NCC(N)=O)NC(=O)[C@H](CC(N)=O)NC(=O)[C@H](C(C)C)NC(=O)[C@H](Cc3ccccc3)NC2=O)cc1` [listing 1 of 2 here]: in the assay listed under Rattus norvegicus [1], the Activity amounted to 1740 units/mg. In the assay with Rattus norvegicus [2], this compound yielded an ED of 8.4 nM/kg.

On to `CCOc1ccc(C[C@@H]2NC(=O)CCSSC[C@@H](C(=O)N3CCC[C@H]3C(=O)N[C@H](CCCN=C(N)N)C(=O)NCC(N)=O)NC(=O)[C@H](CC(N)=O)NC(=O)[C@H](CCC(N)=O)NC(=O)[C@H](Cc3ccccc3)NC2=O)cc1` [listing 1 of 2 here], for which the values for the Kb in the assay listed under Rattus norvegicus [3], in the assay listed under Rattus norvegicus [4] and in the assay filed under Rattus norvegicus [5] were 0.0525 µM, 0.129 µM and 0.0891 µM, respectively.

In the case of `CCOc1ccc(C[C@@H]2NC(=O)CCSSC[C@@H](C(=O)N3CCC[C@H]3C(=O)N[C@@H](CCCN=C(N)N)C(=O)NCC(N)=O)NC(=O)[C@H](CC(N)=O)NC(=O)[C@H](CCC(N)=O)NC(=O)[C@H](Cc3ccccc3)NC2=O)cc1` [listing 1 of 2 here], the values for the Kb in the assay listed under Rattus norvegicus [3], in the assay filed under Rattus norvegicus [4] and in the assay filed under Rattus norvegicus [5] were 0.0427 µM, 0.126 µM and 0.0398 µM, respectively.

Consider `COc1ccc(C[C@@H]2NC(=O)CCSSC[C@@H](C(=O)N3CCC[C@H]3C(=O)N[C@H](CCCN=C(N)N)C(=O)NCC(N)=O)NC(=O)[C@H](CC(N)=O)NC(=O)[C@H](C(C)C)NC(=O)[C@H](Cc3ccccc3)NC2=O)cc1` [listing 2 of 2 here], for which the Kb was 0.017 µM in the assay filed under Rattus norvegicus [3], 0.00955 µM in the assay listed under Rattus norvegicus [6], 0.0977 µM in the assay listed under Rattus norvegicus [4] and 0.00955 µM in the assay listed under Rattus norvegicus [5].

Turning to `COc1ccc(C[C@@H]2NC(=O)CCSSC[C@@H](C(=O)N3CCC[C@H]3C(=O)N[C@H](CCCN=C(N)N)C(=O)NCC(N)=O)NC(=O)[C@H](CC(N)=O)NC(=O)[C@H](CCC(N)=O)NC(=O)[C@H](Cc3ccccc3)NC2=O)cc1` [listing 1 of 2 here], the Activity in the assay filed under Rattus norvegicus [1] is 236 units/mg. The compound further displayed an ED in the assay on Rattus norvegicus [2] of 9.8 nM/kg.

`CCOc1ccc(C[C@@H]2NC(=O)CCSSC[C@@H](C(=O)N3CCC[C@H]3C(=O)N[C@H](CCCN=C(N)N)C(=O)NCC(N)=O)NC(=O)[C@H](CC(N)=O)NC(=O)[C@H](CCC(N)=O)NC(=O)[C@H](Cc3ccccc3)NC2=O)cc1` [listing 2 of 2 here] registered an Activity in the assay listed under Rattus norvegicus [1] of 30 units/mg. This compound also came in with an ED in the assay on Rattus norvegicus [2] of 8.8 nM/kg.

The compound `CCOc1ccc(C[C@@H]2NC(=O)CCSSC[C@@H](C(=O)N3CCC[C@H]3C(=O)N[C@@H](CCCN=C(N)N)C(=O)NCC(N)=O)NC(=O)[C@H](CC(N)=O)NC(=O)[C@H](C(C)C)NC(=O)[C@H](Cc3ccccc3)NC2=O)cc1` [listing 1 of 2 here] yielded an Activity in the assay filed under Rattus norvegicus [1] of 187 units/mg. This compound came in with an ED with Rattus norvegicus [2] of 1.9 nM/kg.

The compound `CC(C)[C@@H]1NC(=O)[C@H](Cc2ccccc2)NC(=O)[C@H](Cc2ccc(O)cc2)NC(=O)CCSSC[C@@H](C(=O)N2CCC[C@H]2C(=O)N[C@H](CCCNC(=N)N)C(=O)NCC(N)=O)NC(=O)[C@H](CC(N)=O)NC1=O` (HELM PEPTIDE1{[O=C(CCS[*:3])[*:2]].Y.F.V.N.C.P.[dR].G.[am]}$PEPTIDE1,PEPTIDE1,1:R3-6:R3$$$V2.0) had an Activity in the assay filed under Rattus norvegicus [1] of 1230 units/mg. The ED in the assay on Rattus norvegicus [2] was 7.2 nM/kg. The agonist potency in the assay filed under Rattus norvegicus [7] was determined as 8 units/mg; in the assay filed under Rattus norvegicus [8] it was 3 units/mg.

In turn, `CCOc1ccc(C[C@@H]2NC(=O)CCSSC[C@@H](C(=O)N3CCC[C@H]3C(=O)N[C@@H](CCCN=C(N)N)C(=O)NCC(N)=O)NC(=O)[C@H](CC(N)=O)NC(=O)[C@H](CCC(N)=O)NC(=O)[C@H](Cc3ccccc3)NC2=O)cc1` [listing 2 of 2 here] yielded an Activity in the assay listed under Rattus norvegicus [1] of 242 units/mg. For the same compound, in the assay with Rattus norvegicus [2], the ED turned out to be 11 nM/kg.

`CCOc1ccc(C[C@@H]2NC(=O)CCSSC[C@@H](C(=O)N3CCC[C@H]3C(=O)N[C@H](CCCN=C(N)N)C(=O)NCC(N)=O)NC(=O)[C@H](CC(N)=O)NC(=O)[C@H](C(C)C)NC(=O)[C@H](Cc3ccccc3)NC2=O)cc1` [listing 1 of 2 here] came in with an Activity in the assay filed under Rattus norvegicus [1] of 132 units/mg. For the same compound, the ED in the assay on Rattus norvegicus [2] was 6.3 nM/kg.

In the assay listed under Rattus norvegicus [1], `N=C(N)NCCC[C@@H](NC(=O)[C@@H]1CCCN1C(=O)[C@@H]1CSSCCC(=O)N[C@@H](Cc2ccc(O)cc2)C(=O)N[C@@H](Cc2ccccc2)C(=O)N[C@@H](CCC(N)=O)C(=O)N[C@@H](CC(N)=O)C(=O)N1)C(=O)NCC(N)=O` (stereo in doubt; form 1) [DESMOPRESSIN] showed an Activity of 1740 units/mg. For the same compound, the agonist potency in the assay filed under Rattus norvegicus [7] stood at 54 units/mg; in the assay listed under Rattus norvegicus [10], 167 units/mg. Moreover, the Ratio in assay [9] amounted to 5.

In the case of `CCOc1ccc(C[C@@H]2NC(=O)CCSSC[C@@H](C(=O)N3CCC[C@H]3C(=O)N[C@@H](CCCN=C(N)N)C(=O)NCC(N)=O)NC(=O)[C@H](CC(N)=O)NC(=O)[C@H](C(C)C)NC(=O)[C@H](Cc3ccccc3)NC2=O)cc1` [listing 2 of 2 here], the Kb in the assay filed under Rattus norvegicus [3] was 0.0126 µM; in the assay filed under Rattus norvegicus [4], 0.0288 µM; in the assay filed under Rattus norvegicus [5] it was 0.0229 µM.

The compound `COc1ccc(C[C@@H]2NC(=O)CCSSC[C@@H](C(=O)N3CCC[C@H]3C(=O)N[C@@H](CCCN=C(N)N)C(=O)NCC(N)=O)NC(=O)[C@H](CC(N)=O)NC(=O)[C@H](CCC(N)=O)NC(=O)[C@H](Cc3ccccc3)NC2=O)cc1` returned an Activity in the assay filed under Rattus norvegicus [1] of 830 units/mg. In assay [9], the Ratio came out at 202.

As for `COc1ccc(C[C@@H]2NC(=O)CCSSC[C@@H](C(=O)N3CCC[C@H]3C(=O)N[C@@H](CCCN=C(N)N)C(=O)NCC(N)=O)NC(=O)[C@H](CC(N)=O)NC(=O)[C@H](C(C)C)NC(=O)[C@H](Cc3ccccc3)NC2=O)cc1` [listing 1 of 2 here], the Kb in the assay listed under Rattus norvegicus [3] was 0.0117 µM; in the assay listed under Rattus norvegicus [4], 0.055 µM; in the assay filed under Rattus norvegicus [5], 0.0195 µM.

Regarding `CCOc1ccc(C[C@@H]2NC(=O)CCSSC[C@@H](C(=O)N3CCC[C@H]3C(=O)N[C@H](CCCN=C(N)N)C(=O)NCC(N)=O)NC(=O)[C@H](CC(N)=O)NC(=O)[C@H](C(C)C)NC(=O)[C@H](Cc3ccccc3)NC2=O)cc1` [listing 2 of 2 here], the Kb in the assay listed under Rattus norvegicus [3] is 0.0282 µM; in the assay filed under Rattus norvegicus [4] it was 0.0851 µM; in the assay listed under Rattus norvegicus [5], 0.0229 µM.

`CC(C)[C@@H]1NC(=O)[C@H](Cc2ccccc2)NC(=O)[C@H](Cc2ccc(O)cc2)NC(=O)CCSSC[C@@H](C(=O)N2CCC[C@H]2C(=O)N[C@@H](CCCN=C(N)N)C(=O)NCC(N)=O)NC(=O)[C@H](CC(N)=O)NC1=O` (HELM PEPTIDE1{[O=C(CCS[*:3])[*:2]].Y.F.V.N.C.P.R.G.[am]}$PEPTIDE1,PEPTIDE1,1:R3-6:R3$$$V2.0) yielded an Activity in the assay listed under Rattus norvegicus [1] of 1150 units/mg. Also, the results for the agonist potency in the assay listed under Rattus norvegicus [7] and in the assay listed under Rattus norvegicus [8] were 31 units/mg and 26 units/mg, respectively. Also, in [9], the Ratio came out at 225.

On to `COc1ccc(C[C@@H]2NC(=O)CCSSC[C@@H](C(=O)N3CCC[C@H]3C(=O)N[C@H](CCCN=C(N)N)C(=O)NCC(N)=O)NC(=O)[C@H](CC(N)=O)NC(=O)[C@H](CCC(N)=O)NC(=O)[C@H](Cc3ccccc3)NC2=O)cc1` [listing 2 of 2 here], for which the Kb in the assay filed under Rattus norvegicus [3] was 0.0117 µM; in the assay listed under Rattus norvegicus [11], 0.107 µM; in the assay filed under Rattus norvegicus [5], 0.0398 µM.

For `COc1ccc(C[C@@H]2NC(=O)CCSSC[C@@H](C(=O)N3CCC[C@H]3C(=O)N[C@@H](CCCN=C(N)N)C(=O)NCC(N)=O)NC(=O)[C@H](CC(N)=O)NC(=O)[C@H](C(C)C)NC(=O)[C@H](Cc3ccccc3)NC2=O)cc1` [listing 2 of 2 here], the Activity in the assay listed under Rattus norvegicus [1] was found to be 789 units/mg. In addition, in the assay on Rattus norvegicus [2], the ED came to 3.7 nM/kg.

`N=C(N)NCCC[C@@H](NC(=O)[C@@H]1CCCN1C(=O)[C@@H]1CSSCCC(=O)N[C@@H](Cc2ccc(O)cc2)C(=O)N[C@@H](Cc2ccccc2)C(=O)N[C@@H](CCC(N)=O)C(=O)N[C@@H](CC(N)=O)C(=O)N1)C(=O)NCC(N)=O` (stereo in doubt; form 2) [DESMOPRESSIN] gave an Activity in the assay filed under Rattus norvegicus [1] of 1200 units/mg. The agonist potency amounted to 1.5 units/mg in the assay filed under Rattus norvegicus [7] and 2.9 units/mg in the assay listed under Rattus norvegicus [8]. Further, the Ratio in assay [9] came to 3037.
